Experimental data as given in ChEMBL document CHEMBL3616459, “Antimicrobial peptides with potential for biofilm eradication: synthesis and structure activity relationship studies of battacin peptides” (J Med Chem, 2015).
Values after ≈ are worked out from the molar mass of the structure shown. Active and inactive are the calls of the source. No cut-off for these calls is given here. Non-standard residues stand in square brackets, D forms with d. Residues, ends and D or L forms follow the SMILES beside them. ξ: configuration not given here. *: point of attachment. Hexanoyl(4ξ-Me) = CCC(C)CCC(=O)*; dDab = NCC[C@@H](N)C(=O)O; Dab = NCC[C@H](N)C(=O)O

Legend:
[1] = system: Escherichia coli; experiment: Antimicrobial activity against Escherichia coli after 24 hrs by spectrophotometry; format: functional
Procedure, shortened: (§1)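 Broth microdilution in Luria broth. Overnight culture from a single colony, grown at 28 °C (Ea1501, Psa) or 37 °C (E. coli, S. aureus), adjusted to OD600 0.6. Peptide dissolved in LB with 0.5% acetic acid as a dilution series; 50 μL peptide plus 50 μL culture per well, triplicates.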

[2] = system: Pseudomonas aeruginosa; experiment: Antimicrobial activity against Pseudomonas aeruginosa after 24 hrs by spectrophotometry; format: functional
[3] = system: Staphylococcus aureus; experiment: Antimicrobial activity against Staphylococcus aureus after 24 hrs by spectrophotometry; format: functional; procedure, shortened: as §1
[4] = system: Staphylococcus aureus; experiment: Ratio of gentamycin MIC to compound MIC for Staphylococcus aureus after 24 hrs by spectrophotometry; format: functional
[5] = system: Erwinia amylovora; experiment: Bactericidal activity against Erwinia amylovora 1501 by time-kill assay; format: functional, organism-based
Procedure, shortened: (§2)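 Time-kill assay. Overnight culture diluted in LB to mid-log phase, 10^5–10^8 CFU/mL; 100 μL added to 10 mL peptide in LB at 1×, 2×, 4× and 20× MIC. Incubated with shaking at 100 rpm, at 28 °C (Ea1501, Psa) or 37 °C (E. coli, P. aeruginosa, S. aureus). Samples at 0, 0.5, 1, 3, 6, 9 and 24 h serially diluted in 0.9% saline and plated; colonies counted after 24 h. Run in duplicate. Bactericidal means ≥2-log10 CFU/mL drop versus the no-antibiotic control.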

[6] = system: Escherichia coli; experiment: Bactericidal activity against Escherichia coli by time-kill assay; format: functional, organism-based; procedure, shortened: as §2
[7] = system: Pseudomonas syringae; experiment: Bactericidal activity against Pseudomonas syringae pv. actinidiae 16027 by time-kill assay; format: functional, organism-based; procedure, shortened: as §2
[8] = system: Pseudomonas aeruginosa; experiment: Bactericidal activity against Pseudomonas aeruginosa by time-kill assay; format: functional, organism-based; procedure, shortened: as §2
[9] = system: Escherichia coli; experiment: Bactericidal activity against Escherichia coli assessed as reduction in bacterial count at 2 to 4 times MIC up to 9 hrs by time-kill assay relative to control; format: functional; procedure, shortened: as §2
[10] = system: Escherichia coli; experiment: Bactericidal activity against Escherichia coli assessed as reduction in bacterial count at 2 to 4 times MIC after 24 hrs by time-kill assay relative to control; format: functional, organism-based; procedure, shortened: as §2
[11] = system: Erwinia amylovora; experiment: Bactericidal activity against Erwinia amylovora 1501 at 2 to 20 times MIC up to 6 hrs by time-kill assay; format: functional, organism-based; procedure, shortened: as §2
[12] = system: Pseudomonas syringae; experiment: Bactericidal activity against Pseudomonas syringae pv. actinidiae 16027 at 4 times MIC up to 6 hrs by time-kill assay; format: functional, organism-based; procedure, shortened: as §2
[13] = system: Pseudomonas syringae; experiment: Bactericidal activity against Pseudomonas syringae pv. actinidiae 16027 at 1 to 20 times MIC after 24 hrs by time-kill assay; format: functional, organism-based; procedure, shortened: as §2
[14] = system: Pseudomonas aeruginosa; experiment: Bactericidal activity against Pseudomonas aeruginosa at 20 times MIC after 9 hrs by time-kill assay relative to control; format: functional, organism-based; procedure, shortened: as §2
[15] = system: Pseudomonas aeruginosa; experiment: Bactericidal activity against Pseudomonas aeruginosa at 20 times MIC after 24 hrs by time-kill assay relative to control; format: functional, organism-based; procedure, shortened: as §2
[16] = system: Staphylococcus aureus; experiment: Bactericidal activity against Staphylococcus aureus at 4 to 20 times MIC after 3 hrs by time-kill assay; format: functional, organism-based; procedure, shortened: as §2
[17] = system: Staphylococcus aureus; experiment: Bactericidal activity against Staphylococcus aureus at 1 to 2 times MIC after 6 hrs by time-kill assay; format: functional, organism-based; procedure, shortened: as §2
[18] = system: Staphylococcus aureus; experiment: Bactericidal activity against Staphylococcus aureus at 1 to 2 times MIC after 24 hrs by time-kill assay; format: functional, organism-based; procedure, shortened: as §2
[19] = system: Pseudomonas syringae; experiment: Inhibition of Pseudomonas syringae pv. actinidiae 16027 biofilm formation at 5 uM after 48 hrs; format: functional
Procedure, shortened: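 Psa16027 overnight culture (OD600 0.3) grown at 28 °C in LB. 50 μL peptide in LB (1–100 μM) plus 50 μL diluted culture, triplicates, incubated 48 h at 28 °C at 50 rpm. Wells stained with 1% crystal violet for 5 min and washed; stain solubilized in 96% ethanol and A560 read as biofilm mass. For imaging, 12-well plates were used and stained biofilms viewed at 400×.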

[20] = system: Pseudomonas syringae pv. actinidiae; experiment: Antimicrobial activity against Pseudomonas syringae pv. actinidiae 16027 preformed biofilms at 5 to 10 uM after 24 hrs; format: functional
Procedure, shortened: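 Psa16027 biofilms formed 48 h without peptide, then washed. 100 μL of peptide (1, 5 or 50 μM) in LB, or LB alone, added and incubated a further 24 h at 28 °C. Crystal violet staining followed, with A560 estimation of biofilm mass and microscopy.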

[21] = system: Staphylococcus aureus; experiment: Inhibition of Staphylococcus aureus biofilm formation at 10 to 25 uM after 48 hrs; format: functional, organism-based
Procedure, shortened: (§3)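 P. aeruginosa or S. aureus biofilms grown 48 h on coverslips in 12-well plates, with peptide added at inoculation at 5, 10, 25, 50 or 100 μM. Coverslips rinsed, dried at 50 °C and stained with BacLight (SYTO 9/propidium iodide) for 25 min in the dark at room temperature. Examined by fluorescence microscopy at 1000×.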

[22] = system: Pseudomonas aeruginosa; experiment: Inhibition of Pseudomonas aeruginosa biofilm formation at 10 to 50 uM after 48 hrs; format: functional, organism-based; procedure, shortened: as §3
[23] = system: Pseudomonas aeruginosa; experiment: Antimicrobial activity against Pseudomonas aeruginosa preformed biofilms at 10 to 50 uM after 48 hrs; format: functional, organism-based
Procedure, shortened: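 Biofilms preformed 48 h without peptide, then washed. Peptide at 10, 50 or 100 μM in LB added and incubated a further 24 h at 37 °C. Live/dead BacLight staining on coverslips, then fluorescence microscopy at 1000×.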

[24] = system: Pseudomonas aeruginosa; experiment: Antimicrobial activity against Pseudomonas aeruginosa assessed as outer membrane permeability at 0.5 to 100 uM measured after 1 min by N-phenylnaphthylamine uptake assay; format: functional, organism-based
Procedure, shortened: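 Cells grown overnight in LB at 37 °C, then regrown to OD600 0.5, washed thrice and resuspended to OD600 0.5 in 10 mM phosphate buffer pH 7.0. Peptide (30 μL, 0.5–100 μM) added to 2.94 mL suspension, with NPN at 10 μM final. Fluorescence read at ex 350/em 420 nm, triplicate readings averaged.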

[25] = system: Pseudomonas aeruginosa; experiment: Antimicrobial activity against Pseudomonas aeruginosa assessed as perturbed cell membrane at 2 times MIC measured after 24 hrs by scanning electron microscopy; format: functional, organism-based
Procedure, shortened: (§4)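 Bacteria grown to OD600 0.3 in LB on glass slides for 24 h, then washed with 10 mM sodium phosphate pH 7.4. Treated 20 min with peptide in LB at twice the upper limit of its MIC, washed, and fixed in 4% glutaraldehyde 1 h. Dehydrated through graded ethanol, dried at 60 °C, platinum coated, and imaged by SEM at 10 kV.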

[26] = system: Staphylococcus aureus; experiment: Antimicrobial activity against Staphylococcus aureus assessed as perturbed cell membrane at 2 times MIC measured after 24 hrs by scanning electron microscopy; format: functional, organism-based; procedure, shortened: as §4
[27] = system: Escherichia coli; experiment: Antimicrobial activity against Escherichia coli assessed as perturbed cell membrane at 2 times MIC measured after 24 hrs by scanning electron microscopy; format: functional, organism-based; procedure, shortened: as §4
[28] = system: Pseudomonas aeruginosa; experiment: Antimicrobial activity against Pseudomonas aeruginosa assessed as complete cell lysis at 2 times MIC […]; format: functional, organism-based
[29] = system: Staphylococcus aureus; experiment: Antimicrobial activity against Staphylococcus aureus assessed as complete cell lysis at 2 times MIC […]; format: functional, organism-based
[30] = system: Escherichia coli; experiment: Antimicrobial activity against Escherichia coli assessed as complete cell lysis at 2 times MIC measured after 24 hrs by scanning electron microscopy; format: functional, organism-based; procedure, shortened: as §4
[31] = Hemolytic activity in mouse erythrocytes at 100 uM to 1 mM after 1 hr by spectrophotometry; format: ADME, cell-based, Erythrocyte; details: read-out: Activity
Procedure, shortened: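 100 μL peptide (1 μM–1 mM in Tris buffer) plus 100 μL cells, incubated 1 h at 37 °C, triplicates. After centrifugation, supernatant A540 read. Percent hemolysis calculated relative to buffer (0%) and 0.1% Triton X-100 (100%) controls.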

## CCC(C)CCC(=O)N[C@H](CCN)C(=O)N[C@@H](CCN)C(=O)N[C@@H](CCN)C(=O)N[C@@H](CC(C)C)C(=O)N[C@H](Cc1ccccc1)C(=O)N[C@@H](CCN)C(=O)N[C@@H](CCN)C(=O)N[C@@H](CC(C)C)C(N)=O (stereo partly drawn) ({Hexanoyl(4ξ-Me)}-[dDab][Dab][Dab]L[dF][Dab][Dab]L-NH2)
[1]
  MIC: 2.5 µM (≈ 2.51 µg/mL)
[2]
  MIC: 1 µM (≈ 1 µg/mL)
[3]
  MIC: 1 µM (≈ 1 µg/mL)
[4]
  Ratio: 2
[5]
  Activity: Dose-dependent effect
[6]
  Activity: Dose-dependent effect
[7]
  Activity: Dose-dependent effect
[8]
  Activity: Dose-dependent effect
[9]
  Activity: >3 deltalog10CFU/ml
[10]
  Activity: inactive
[11]
  Activity: Active
[12]
  Activity: Active
[13]
  Activity: inactive
[14]
  Activity: Active
[15]
  Activity: Active
[16]
  Activity: Active
[17]
  Activity: Active
[18]
  Activity: Active
[19]
  inhibition: Active
[20]
  Activity: Active
[21]
  inhibition: Active
[22]
  inhibition: Active
[23]
  Activity: Active
[24]
  Activity: Active
[25]
  Activity: Active
[26]
  Activity: Active
[27]
  Activity: Active
[28]
  Activity: Active
[29]
  Activity: Active
[30]
  Activity: Active
[31]
  hemolysis at 1 h, 100 µM: 1.79%
